# How the values were obtained:
# [1] = assay type: in vivo, Sprague Dawley rats
# How it was run: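 Male SD rats (250 ± 20 g), acclimated one week, n = 6 per group, oral single dose. Plasma separated at 4 °C, stored −80 °C, acetonitrile-precipitated with chrysophanol internal standard and diluted with water. Emodin quantified by HPLC-MS/MS, C18 column at 40 °C, triple quadrupole.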
# [2] = In vitro powder dissolution in pH 6.8 and pH 7.0 media; assay type: physicochemical
# How it was run: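 60 mg emodin, or an equivalent amount of cocrystal, added to 900 mL of pH 6.8 or pH 7.0 medium at 37 °C with propeller at 100 rpm. Autosampled 1 mL at 10–720 min (nine points), centrifuged 13,400 rpm for 10 min, supernatant by HPLC. Run in triplicate.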
# [3] = Equilibrium solubility, shake-flask method; assay type: physicochemical; conditions: pH 1.2, pH 4.5, pH 6.8, 37 °C
# How it was run: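 Shake-flask method: excess solid stirred in 5 mL of water or pH 1.2, 4.5 or 6.8 buffer at 37 °C for 72 h. Samples were centrifuged, and the supernatant was assayed directly by HPLC using a modified Chinese Pharmacopoeia method.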
# [4] = ref NIST (National Institute of Standards and Technology, n.d); cited from earlier work
# [5] = male, Sprague Dawley, rat, plasma, po, 100 mg/kg
"AUC(0-inf) [1, 5] [ng·h/mL]","AUC(0-t) [1, 5] [ng·h/mL]","Cmax [1, 5] [ng/mL]","MRT inf [1, 5] [h]","MRT last [1, 5] [h]","Tmax [1, 5] [h]","half-life [1, 5] [h]","CLz ([1]; rats, oral, EMO 100 mg/kg or equimolar cocrystal, plasma EMO, n = 6) [mL/h/kg]",Apparent dissolution (detectability) [2],Solubility in purified water and three other media [3],SMILES,Sublimation enthalpy [4] [kcal/mol]
33400,2370 ± 947,274 ± 160,5.9 ± 5.41,10.3 ± 1.94,11 ± 1.67,4.13 ± 1.97,4 ± 3,undetectability,negligible solubility,"Cc1cc(O)c2c(c1)C(=O)c1cc(O)cc(O)c1C2=O [EMO, Emodin]",
,,,,,,,,,,"Cc1nc(C)c(C)nc1C [TMP, Tetramethylpyrazine]",22.6

# Source: PMC12657421 (International Journal of Pharmaceutics: X, 2025)
